Substitutions are numbered along the chain they refer to.
How the values were obtained:
Assay type in all cases: cell-based, rabbit
D444S-EAAC1 [1] = biological target: T1, D444S-EAAC1 (Oryctolagus cuniculus, UniProt P31597, D444S); assay: Blockade of sodium-dependent transient currents; details: D444S; for Decay time of transient currents blocked: 10 mM compound, at −100 mV; for IC50: read-out: IC50 for substrates/blockers of charge movements, Xenopus oocytes, mean ± SEM
T1 sequence (P31597 1-524 D444S): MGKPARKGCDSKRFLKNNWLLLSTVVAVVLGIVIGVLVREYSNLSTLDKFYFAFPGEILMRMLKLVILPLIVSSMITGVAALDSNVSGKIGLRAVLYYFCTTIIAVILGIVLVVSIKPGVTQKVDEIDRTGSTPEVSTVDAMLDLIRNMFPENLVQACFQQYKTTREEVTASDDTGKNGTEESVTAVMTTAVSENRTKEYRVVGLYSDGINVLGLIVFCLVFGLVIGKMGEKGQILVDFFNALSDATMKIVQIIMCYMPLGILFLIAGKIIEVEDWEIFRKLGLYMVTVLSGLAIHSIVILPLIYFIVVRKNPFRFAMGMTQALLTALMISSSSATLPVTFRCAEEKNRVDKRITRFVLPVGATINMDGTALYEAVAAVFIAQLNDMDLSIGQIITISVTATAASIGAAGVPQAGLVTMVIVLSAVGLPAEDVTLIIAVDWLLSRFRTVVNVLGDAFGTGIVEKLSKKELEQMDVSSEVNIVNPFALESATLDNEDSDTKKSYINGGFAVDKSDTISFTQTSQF
Procedure, shortened: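 Oocytes expressing the mutant were clamped in sodium ND96 and given 250-ms pulses from −25 mV to −100…+40 mV, with and without compound; TBOA was added to a stopped bath. Isolated transients (without minus with compound) were integrated at −100 and +40 mV and summed. Charge was normalised to 10 mM of each compound and Hill-fitted; 4–6 oocytes. Decay came from an exponential fit; 3–10 oocytes.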

D444S-EAAC1 [2] = biological target: T1, D444S-EAAC1; assay: Substrate-induced steady-state transport currents in oocytes expressing D444S; details: 2 mM for L-aspartate and succinate, other concentrations not given
D444E-EAAC1 = biological target: T2, D444E-EAAC1 (Oryctolagus cuniculus, UniProt P31597, D444E); assay: Blockade of sodium-dependent transient currents; details: for Decay time of transient currents blocked: at +80 mV; for IC50: read-out: IC50 for substrates/blockers of charge movements, Xenopus oocytes, mean ± SEM
T2 sequence (P31597 1-524 D444E): T1 sequence (P31597 1-524 D444S) with S444E
Procedure, shortened: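 Oocytes expressing the mutant were voltage clamped in ND96 (pH 7.5, HEPES) and stepped from −25 mV. Transients are buffer current minus buffer-plus-compound current. Charge is the sum of current–time integrals at −100 and +80 mV, normalised to 1 mM L-aspartate or 15 mM succinate, and fitted to a generalized Hill equation. Decay constants come from a first-order exponential fit; mean ± SEM of 3–10 oocytes.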

WT-EAAC1 = biological target: T3, WT-EAAC1 (Oryctolagus cuniculus, UniProt P31597); details: 2 mM, NaSCN-based buffer
T3 sequence (P31597 1-524): T1 sequence (P31597 1-524 D444S) with S444D
Procedure, shortened: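 Two-electrode voltage clamp of oocytes in buffer with all NaCl replaced by NaSCN, grounded through a 2% agarose/2 M KCl bridge. Compounds were 2 mM; TBOA (10 μM) was added to a stopped bath. Steps from −25 mV to −100…+40 mV. Net steady-state current (with minus without) was normalised to the L-aspartate current at +40 mV; mean ± SEM of 3 oocytes (L-aspartate n = 6).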

SMILES | Decay time of transient currents blocked (D444S-EAAC1 [1]) | IC50 (D444S-EAAC1 [1]) | Induction of steady-state transport currents (D444S-EAAC1 [2]) | Decay time of transient currents blocked (D444E-EAAC1; 10 mM compound) | IC50 (D444E-EAAC1) | Effect on the anion conductance (WT-EAAC1) | Suppression of the transient currents (D444E-EAAC1; 2 mM) | Decay time of transient currents blocked (D444E-EAAC1; 15 mM succinate) | Inhibition of the transient currents, concentration dependence (D444E-EAAC1; up to 15 mM)
N[C@@H](CC(=O)O)C(=O)O [L-Aspartate, L-aspartate] | 12.2 ± 0.6 ms | 130 ± 15 µM | not observed | 10.6 ± 1 ms | 9 ± 1 µM | stimulated the anion conductance |  |  | 
O=C(O)CCC(=O)O [Succinate, succinate] | 9.9 ± 0.7 ms | 1340 ± 110 µM | did not induce any steady-state currents |  | > 6000 µM | not seen | only slightly suppressed | 5.1 ± 0.7 ms | saturation was not reached

From publication PMC2151622 (The Journal of General Physiology, 2007)
